Test results as given in article PMC4415995 (Advances in Therapy, 2015).
Marks after values point to notes of the source that are not given here.

Tested on: Japanese patients with T2DM
Assay: Plasma glucose concentrations, 7-day once-daily dosing
Assay type: in vivo, human
Procedure, shortened: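 Plasma glucose was measured by a glucose dehydrogenase enzymatic UV method. Sampling was pre-breakfast/pre-dose and 0.5–24 h after breakfast on Day −1, after dosing on Days 1 and 7, and pre-breakfast on Days 11 and 14. Standardized ~600 kcal meals were given, with lunch and dinner at 4 and 12 h. AUC, Cmax and tmax were non-compartmental. MPG was the mean of the 0, 2, 4, 6, 12, 14 and 16 h values. LS mean difference vs placebo with 95% CI.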

CCOc1ccc(Cc2cc([C@@H]3S[C@H](CO)[C@@H](O)[C@H](O)[C@H]3O)c(OC)cc2C)cc1 [Luseogliflozin, (1S)-1,5-anhydro-1-[5-(4-ethoxybenzyl)-2-methoxy-4-methylphenyl]-1-thio-D-glucitol]
Plasma glucose AUC4–8h (after lunch) (1 mg OD, Day 1): 766 ± 131 mg·h/dL | Plasma glucose AUC4–8h (after lunch) LS mean difference vs placebo (95% CI) (1 mg OD, Day 1): −89.1 (−166, −11.9)* mg h/dL | Plasma glucose AUC12–16h (after dinner) (1 mg OD, Day 1): 851 ± 117 mg·h/dL | Plasma glucose AUC12–16h (after dinner) LS mean difference vs placebo (95% CI) (1 mg OD, Day 1): −91.4 (−142, −40.8)* mg h/dL | Plasma glucose C max0–4h (after breakfast) (1 mg OD, Day 1): 255 ± 44.1 mg/dL | Plasma glucose C max4–8h (after lunch) (1 mg OD, Day 1): 223 ± 33.7 mg/dL | Plasma glucose C max4–8h (after lunch) LS mean difference vs placebo (95% CI) (1 mg OD, Day 1): −30.5 (−54.1, −7.02)* mg/dL | Plasma glucose C max12–16h (after dinner) (1 mg OD, Day 1): 255 ± 37.3 mg/dL | Plasma glucose C max12–16h (after dinner) LS mean difference vs placebo (95% CI) (1 mg OD, Day 1): −31.3 (−49.4, −13.3)* mg/dL | FPG (24 h after dose) (1 mg OD, Day 7): 139 ± 14 mg/dL | FPG (24 h after dose) LS mean difference vs placebo (95% CI) (1 mg OD, Day 7): −18.1 (−30.5, −5.62)* mg/dL | MPG0–16h (1 mg OD, Day 7): 184 ± 24.0 mg/dL | MPG0–16h LS mean difference vs placebo (95% CI) (1 mg OD, Day 7): −27.5 (−44.1, −10.8)* mg/dL | Plasma glucose AUC0–4h (after breakfast) (1 mg OD, Day 7): 780 ± 116 mg·h/dL | Plasma glucose AUC0–4h (after breakfast) LS mean difference vs placebo (95% CI) (1 mg OD, Day 7): −96.7 (−173, −20.0)* mg h/dL | Plasma glucose AUC4–8h (after lunch) (1 mg OD, Day 7): 787 ± 126 mg·h/dL | Plasma glucose AUC4–8h (after lunch) LS mean difference vs placebo (95% CI) (1 mg OD, Day 7): −138 (−236, −40.8)* mg h/dL | Plasma glucose AUC12–16h (after dinner) (1 mg OD, Day 7): 824 ± 125 mg·h/dL | Plasma glucose AUC12–16h (after dinner) LS mean difference vs placebo (95% CI) (1 mg OD, Day 7): −96.2 (−169, −23.2)* mg h/dL | Plasma glucose C max0–4h (after breakfast) (1 mg OD, Day 7): 240 ± 31.3 mg/dL | Plasma glucose C max4–8h (after lunch) (1 mg OD, Day 7): 229 ± 33.7 mg/dL | Plasma glucose C max4–8h (after lunch) LS mean difference vs placebo (95% CI) (1 mg OD, Day 7): −34.7 (−62.8, −6.53)* mg/dL | Plasma glucose C max12–16h (after dinner) (1 mg OD, Day 7): 242 ± 41.3 mg/dL | Plasma glucose C max12–16h (after dinner) LS mean difference vs placebo (95% CI) (1 mg OD, Day 7): −29.4 (−53.8, −5.06)* mg/dL | FPG (24 h after dose) (2.5 mg OD, Day 1): 141 ± 23 mg/dL | FPG (24 h after dose) LS mean difference vs placebo (95% CI) (2.5 mg OD, Day 1): −23.0 (−31.6, −14.4)* mg/dL | MPG0–16h (2.5 mg OD, Day 1): 210 ± 35.7 mg/dL | MPG0–16h LS mean difference vs placebo (95% CI) (2.5 mg OD, Day 1): −23.8 (−33.7, −13.9)* mg/dL | Plasma glucose AUC0–4h (after breakfast) (2.5 mg OD, Day 1): 868 ± 166 mg·h/dL | Plasma glucose AUC0–4h (after breakfast) LS mean difference vs placebo (95% CI) (2.5 mg OD, Day 1): −106 (−159, −53.6)* mg h/dL | Plasma glucose AUC4–8h (after lunch) (2.5 mg OD, Day 1): 879 ± 176 mg·h/dL | Plasma glucose AUC4–8h (after lunch) LS mean difference vs placebo (95% CI) (2.5 mg OD, Day 1): −147 (−224, −69.0)* mg h/dL | Plasma glucose AUC12–16h (after dinner) (2.5 mg OD, Day 1): 944 ± 123 mg·h/dL | Plasma glucose AUC12–16h (after dinner) LS mean difference vs placebo (95% CI) (2.5 mg OD, Day 1): −71.1 (−123, −19.2)* mg h/dL | Plasma glucose C max0–4h (after breakfast) (2.5 mg OD, Day 1): 254 ± 48.7 mg/dL | Plasma glucose C max4–8h (after lunch) (2.5 mg OD, Day 1): 250 ± 54.5 mg/dL | Plasma glucose C max4–8h (after lunch) LS mean difference vs placebo (95% CI) (2.5 mg OD, Day 1): −43.5 (−67.2, −19.7)* mg/dL | Plasma glucose C max12–16h (after dinner) (2.5 mg OD, Day 1): 279 ± 40.2 mg/dL | Plasma glucose C max12–16h (after dinner) LS mean difference vs placebo (95% CI) (2.5 mg OD, Day 1): −26.1 (−44.6, −7.60)* mg/dL | FPG (24 h after dose) (2.5 mg OD, Day 7): 122 ± 14 mg/dL | FPG (24 h after dose) LS mean difference vs placebo (95% CI) (2.5 mg OD, Day 7): −41.3 (−53.5, −29.0)* mg/dL | MPG0–16h (2.5 mg OD, Day 7): 181 ± 21.2 mg/dL | MPG0–16h LS mean difference vs placebo (95% CI) (2.5 mg OD, Day 7): −50.1 (−66.7, −33.4)* mg/dL | Plasma glucose AUC0–4h (after breakfast) (2.5 mg OD, Day 7): 738 ± 102 mg·h/dL | Plasma glucose AUC0–4h (after breakfast) LS mean difference vs placebo (95% CI) (2.5 mg OD, Day 7): −221 (−297, −145)* mg h/dL | Plasma glucose AUC4–8h (after lunch) (2.5 mg OD, Day 7): 802 ± 127 mg·h/dL | Plasma glucose AUC4–8h (after lunch) LS mean difference vs placebo (95% CI) (2.5 mg OD, Day 7): −250 (−348, −152)* mg h/dL | Plasma glucose AUC12–16h (after dinner) (2.5 mg OD, Day 7): 828 ± 63.2 mg·h/dL | Plasma glucose AUC12–16h (after dinner) LS mean difference vs placebo (95% CI) (2.5 mg OD, Day 7): −149 (−224, −73.6)* mg h/dL | Plasma glucose C max0–4h (after breakfast) (2.5 mg OD, Day 7): 219 ± 26.3 mg/dL | Plasma glucose C max4–8h (after lunch) (2.5 mg OD, Day 7): 230 ± 30.0 mg/dL | Plasma glucose C max4–8h (after lunch) LS mean difference vs placebo (95% CI) (2.5 mg OD, Day 7): −65.6 (−94.0, −37.1)* mg/dL | Plasma glucose C max12–16h (after dinner) (2.5 mg OD, Day 7): 250 ± 23.3 mg/dL | Plasma glucose C max12–16h (after dinner) LS mean difference vs placebo (95% CI) (2.5 mg OD, Day 7): −36.2 (−61.2, −11.3)* mg/dL | FPG (24 h after dose) (5 mg OD, Day 1): 132 ± 12 mg/dL | FPG (24 h after dose) LS mean difference vs placebo (95% CI) (5 mg OD, Day 1): −20.8 (−29.5, −12.1)* mg/dL | MPG0–16h (5 mg OD, Day 1): 173 ± 26.7 mg/dL | MPG0–16h LS mean difference vs placebo (95% CI) (5 mg OD, Day 1): −27.4 (−37.4, −17.4)* mg/dL | Plasma glucose AUC0–4h (after breakfast) (5 mg OD, Day 1): 752 ± 87.6 mg·h/dL | Plasma glucose AUC0–4h (after breakfast) LS mean difference vs placebo (95% CI) (5 mg OD, Day 1): −100 (−154, −46.5)* mg h/dL | Plasma glucose AUC4–8h (after lunch) (5 mg OD, Day 1): 710 ± 120 mg·h/dL | Plasma glucose AUC4–8h (after lunch) LS mean difference vs placebo (95% CI) (5 mg OD, Day 1): −104 (−183, −25.1)* mg h/dL | Plasma glucose AUC12–16h (after dinner) (5 mg OD, Day 1): 766 ± 118 mg·h/dL | Plasma glucose AUC12–16h (after dinner) LS mean difference vs placebo (95% CI) (5 mg OD, Day 1): −133 (−184, −81.7)* mg h/dL | Plasma glucose C max0–4h (after breakfast) (5 mg OD, Day 1): 231 ± 16.6 mg/dL | Plasma glucose C max4–8h (after lunch) (5 mg OD, Day 1): 207 ± 33.1 mg/dL | Plasma glucose C max4–8h (after lunch) LS mean difference vs placebo (95% CI) (5 mg OD, Day 1): −32.4 (−56.5, −8.28)* mg/dL | Plasma glucose C max12–16h (after dinner) (5 mg OD, Day 1): 225 ± 33.2 mg/dL | Plasma glucose C max12–16h (after dinner) LS mean difference vs placebo (95% CI) (5 mg OD, Day 1): −41.8 (−60.2, −23.5)* mg/dL | FPG (24 h after dose) (5 mg OD, Day 7): 126 ± 13 mg/dL | FPG (24 h after dose) LS mean difference vs placebo (95% CI) (5 mg OD, Day 7): −30.6 (−43.1, −18.1)* mg/dL | MPG0–16h (5 mg OD, Day 7): 168 ± 27.8 mg/dL | MPG0–16h LS mean difference vs placebo (95% CI) (5 mg OD, Day 7): −38.9 (−55.7, −22.1)* mg/dL | Plasma glucose AUC0–4h (after breakfast) (5 mg OD, Day 7): 708 ± 87.5 mg·h/dL | Plasma glucose AUC0–4h (after breakfast) LS mean difference vs placebo (95% CI) (5 mg OD, Day 7): −162 (−239, −84.9)* mg h/dL | Plasma glucose AUC4–8h (after lunch) (5 mg OD, Day 7): 710 ± 105 mg·h/dL | Plasma glucose AUC4–8h (after lunch) LS mean difference vs placebo (95% CI) (5 mg OD, Day 7): −184 (−284, −84.3)* mg h/dL | Plasma glucose AUC12–16h (after dinner) (5 mg OD, Day 7): 755 ± 137 mg·h/dL | Plasma glucose AUC12–16h (after dinner) LS mean difference vs placebo (95% CI) (5 mg OD, Day 7): −131 (−205, −57.5)* mg h/dL | Plasma glucose C max0–4h (after breakfast) (5 mg OD, Day 7): 222 ± 19.4 mg/dL | Plasma glucose C max4–8h (after lunch) (5 mg OD, Day 7): 211 ± 35.1 mg/dL | Plasma glucose C max4–8h (after lunch) LS mean difference vs placebo (95% CI) (5 mg OD, Day 7): −41.0 (−69.8, −12.1)* mg/dL | Plasma glucose C max12–16h (after dinner) (5 mg OD, Day 7): 223 ± 38.8 mg/dL | Plasma glucose C max12–16h (after dinner) LS mean difference vs placebo (95% CI) (5 mg OD, Day 7): −33.7 (−58.4, −9.02)* mg/dL
